Source: ChEMBL document CHEMBL1129609, “Synthesis and antiviral activity evaluation of some new aminoadamantane derivatives. 2” (1996)
Converted amounts (≈) assume the structure as drawn.

Experiments:
[1] = tested on: CCRF-CEM; assay: Antiviral activity of compound was tested against viability virus infected CEM cell lines.; format: functional; details: Homo sapiens
[2] = tested on: CCRF-CEM; assay: Antiviral activity of compound were tested against HIV-2 virus infected CEM cell lines.; format: functional; details: Homo sapiens
[3] = tested on: HEF; assay: Antiviral activity of compound was tested against HSV-2 virus infected HEF cell lines.; format: functional; details: Homo sapiens
In short: (§1)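 Human embryonic fibroblasts, from embryonic lung or embryonic skin-muscle, infected with the virus. Endpoint is the minimum inhibitory concentration that reduces virus-induced cytopathicity by 50%. Values are averages of at least two separate experiments.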

[4] = tested on: HEF; assay: Antiviral activity of compound was tested against TK-HSV-1 virus infected HEF cell lines.; format: functional; details: Homo sapiens; in short: as §1
[5] = tested on: HEF; assay: Antiviral activity of compound was tested against morphology virus infected HEF cell lines.; format: functional; details: Homo sapiens
[6] = tested on: HEF; assay: Antiviral activity of compound was tested against vaccinia virus infected HEF cell lines.; format: functional; details: Homo sapiens; in short: as §1
[7] = tested on: HEL; assay: Antiviral activity of compound was tested against proliferation virus infected HEL cell lines.; format: functional; details: Homo sapiens
[8] = tested on: HeLa; assay: Antiviral activity of compound was tested against morphology virus infected HeLa cell lines.; format: functional; details: Homo sapiens
[9] = tested on: HeLa; assay: Antiviral activity of compound was tested against polio-1 virus infected HeLa cell lines.; format: functional; details: Homo sapiens
In short: (§2)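 Vero (African green monkey kidney), HeLa (human epithelial) or HEL (human embryonic lung) cell monolayers infected with the virus. Readout is the minimum inhibitory concentration that reduces virus-induced cytopathicity by 50%. Values are averages of at least two separate experiments.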

[10] = tested on: HeLa; assay: Antiviral activity of compound was tested against stomatitis virus infected HeLa cell lines.; format: functional; details: Homo sapiens; in short: as §2
[11] = tested on: HEL; assay: Antiviral activity of compound was tested against HCMV virus infected HEL cell lines.; format: functional; details: Homo sapiens; in short: as §2
[12] = tested on: HEL; assay: Antiviral activity of compound was tested against TK+VZV virus infected HEL cell lines.; format: functional; details: Homo sapiens; in short: as §2
[13] = tested on: HEL; assay: Antiviral activity of compound was tested against TK-VZV virus infected HEL cell lines.; format: functional; details: Homo sapiens; in short: as §2
[14] = tested on: HeLa; assay: Antiviral activity of compound was tested against Coxsackie B4 virus infected HeLa cell lines.; format: functional; details: Homo sapiens; in short: as §2
[15] = tested on: MDCK; assay: Antiviral activity tested against influenza A,H1N1 virus infected MDCK cell lines.; format: functional; details: Canis lupus familiaris
[16] = tested on: MDCK; assay: Antiviral activity of compound was tested against influenza A,H3N2 virus infected MDCK cell lines.; format: functional; details: Canis lupus familiaris
[17] = tested on: MDCK; assay: Antiviral activity of compound was tested against influenza […] virus infected MDCK cell lines; format: functional; details: Canis lupus familiaris
[18] = tested on: MDCK; assay: Antiviral activity of compound was tested against morphology virus infected MDCK cell lines.; format: functional; details: Canis lupus familiaris
[19] = tested on: Vero; assay: Antiviral activity of compound was tested against sindbis virus infected vero cell lines.; format: functional; details: Chlorocebus sabaeus; in short: as §2
[20] = tested on: Vero; assay: Antiviral activity of compound were tested against semliki forest virus infected vero cell lines.; format: functional; details: Chlorocebus sabaeus; in short: as §2
[21] = tested on: Vero; assay: Antiviral activity of compound was tested against Coxsackie B4 virus infected vero cell lines.; format: functional; details: Chlorocebus sabaeus; in short: as §2
[22] = tested on: Vero; assay: Antiviral activity of compound was tested against parainfluenza 3,[…] virus infected Vero cell lines.; format: functional; details: Chlorocebus sabaeus; in short: as §2
[23] = tested on: Vero; assay: Antiviral activity of compound was tested against reo1 virus infected vero cell lines.; format: functional; details: Chlorocebus sabaeus; in short: as §2
[24] = Antiviral activity against influenza A,H2N2 virus infected MDCK cell lines.; format: functional
[25] = tested on: Vero; assay: Antiviral activity of compound was tested against morphology virus infected Vero cell lines.; format: functional; details: Chlorocebus sabaeus
[26] = tested on: CCRF-CEM; assay: Antiviral activity of compound was tested against HIV-1 virus infected CEM cell lines.; format: functional; details: Homo sapiens
[27] = tested on: HEF; assay: Antiviral activity of compound was tested against vesicular virus infected HEF cell lines.; format: functional; details: Homo sapiens; in short: as §1
[28] = tested on: Human alphaherpesvirus 1; assay: Antiviral activity against HSV-1 virus infected HEF cell lines.; format: functional; in short: as §1
[29] = tested on: Human alphaherpesvirus 2; assay: Antiviral activity against HSV-2 virus infected HEF cell lines.; format: functional; in short: as §1
[30] = tested on: Human alphaherpesvirus 1; assay: Antiviral activity against TK-HSV-1 virus infected HEF cell lines.; format: functional; in short: as §1
[31] = tested on: Vaccinia virus; assay: Antiviral activity against vaccinia virus infected HEF cell lines.; format: functional; details: Orthopoxvirus vaccinia; in short: as §1
[32] = tested on: Vesicular stomatitis virus; assay: Antiviral activity against vesicular stomatitis virus infected HEF cell lines.; format: functional; in short: as §1
[33] = tested on: Human immunodeficiency virus 2; assay: Antiviral activity against HIV-2 virus infected CEM cell lines.; format: functional, CCRF-CEM
[34] = tested on: Human respirovirus 3; assay: Antiviral activity against parainfluenza 3 virus infected Vero cell lines.; format: functional; in short: as §2

Compound | MIC50 [1] | MIC50 [5] | MIC50 [7] | MIC50 [8] | MIC50 [9] | MIC50 [10] | MIC50 [11] | MIC50 [12] | MIC50 [13] | MIC50 [14] | MIC50 [15] | MIC50 [16] | MIC50 [17] | MIC50 [18] | MIC50 [19] | MIC50 [20] | MIC50 [21] | MIC50 [23] | MIC50 [24] | MIC50 [25] | further results
CN(C)CC1CCN(C23CC4CC(CC(C4)C2)C3)C1 (stereo not drawn) | 79 µg/mL (≈ 301 µM) | 40 µg/mL (≈ 152 µM) | > 50 µg/mL | 400 µg/mL (≈ 1520 µM) | > 200 µg/mL | > 200 µg/mL | > 20 µg/mL | > 20 µg/mL | > 50 µg/mL | > 200 µg/mL | > 36 µg/mL | > 100 µg/mL | > 100 µg/mL | 400 µg/mL (≈ 1520 µM) | > 100 µg/mL | > 100 µg/mL | > 100 µg/mL | > 100 µg/mL | 16.1 µg/mL (≈ 61.3 µM) | > 400 µg/mL | MIC50 [2]: > 40 µg/mL; MIC50 [3]: > 10 µg/mL; MIC50 [4]: > 10 µg/mL; MIC50 [6]: > 10 µg/mL; MIC50 [22]: > 100 µg/mL; MIC50 [26]: > 23 µg/mL; MIC50 [27]: > 10 µg/mL
CN1CCOCC12C1CC3CC(C1)CC2C3 (stereo not drawn) | > 200 µg/mL | > 400 µg/mL | > 50 µg/mL | > 400 µg/mL | > 400 µg/mL | > 400 µg/mL | > 50 µg/mL | > 50 µg/mL | > 50 µg/mL | > 400 µg/mL | 22 µg/mL (≈ 99.4 µM) | 53 µg/mL (≈ 239 µM) | 60 µg/mL (≈ 271 µM) | > 250 µg/mL | > 400 µg/mL | > 400 µg/mL | > 400 µg/mL | > 400 µg/mL | 4.3 µg/mL (≈ 19.4 µM) | > 400 µg/mL | MIC50 [2]: > 200 µg/mL; MIC50 [28]: > 400 µg/mL; MIC50 [29]: > 400 µg/mL; MIC50 [30]: > 400 µg/mL; MIC50 [31]: > 400 µg/mL; MIC50 [22]: > 400 µg/mL; MIC50 [26]: 158 µg/mL (≈ 714 µM); MIC50 [32]: > 400 µg/mL
CN(C)CC1CCCN1C12CC3CC(CC(C3)C1)C2 (stereo not drawn) | > 200 µg/mL | > 400 µg/mL | > 50 µg/mL | > 400 µg/mL | > 400 µg/mL | > 400 µg/mL | > 50 µg/mL | > 50 µg/mL | > 50 µg/mL | > 400 µg/mL | > 70 µg/mL | 73 µg/mL (≈ 278 µM) | 60 µg/mL (≈ 229 µM) | > 250 µg/mL | > 400 µg/mL | > 400 µg/mL | > 400 µg/mL | > 400 µg/mL | 32.5 µg/mL (≈ 124 µM) | > 400 µg/mL | MIC50 [33]: > 200 µg/mL; MIC50 [28]: > 200 µg/mL; MIC50 [29]: > 200 µg/mL; MIC50 [30]: > 200 µg/mL; MIC50 [6]: > 200 µg/mL; MIC50 [34]: > 400 µg/mL; MIC50 [26]: 115 µg/mL (≈ 438 µM); MIC50 [27]: > 200 µg/mL
